Laboratory results published in ChEMBL document CHEMBL2062482 (J Med Chem, 2012).

What was measured:
Cynomolgus monkey [1] = assay: AUC (0 to infinity) in cynomolgus monkey at 1 mg/kg, iv; assay type: ADME, organism-based, Macaca fascicularis, Plasma; design: time infinity, dose 1 mg/kg, route intravenous; details: in vivo
Outline: (§1)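 Single IV bolus, plasma sampled serially to 24 h post-dose, drug measured by LC-MS/MS, parameters by non-compartmental analysis. Rats and monkeys n = 3 per dose, dogs n = 3 at 1 mg/kg and n = 2 at 20 mg/kg. Nude mice n = 27 per dose level, n = 3 per time point. Mice received the HCl salt in 10% hydroxypropyl-β-cyclodextrin; rats, dogs and monkeys received the TFA salt in PBS.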

Rattus norvegicus [2] = assay: Volume of distribution at steady state in Sprague-Dawley rat at 20 mg/kg, iv; assay type: ADME, organism-based; design: dose 20 mg/kg, route intravenous; details: in vivo
Outline: (§2)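 Single IV bolus at 1 or 20 mg/kg of TFA salt in phosphate-buffered saline to male Sprague-Dawley rats (n = 3 per dose), Beagle dogs (n = 3 at 1 mg/kg, male; n = 2 at 20 mg/kg, male/female) and male cynomolgus monkeys (n = 3 per dose). Serial plasma to 24 h; LC-MS/MS; non-compartmental analysis.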

Canis familiaris [3] = assay: Volume of distribution at steady state in Beagle dog at 20 mg/kg, iv; assay type: ADME, organism-based, Canis lupus familiaris; design: dose 20 mg/kg, route intravenous; details: in vivo; outline: as §2
Cynomolgus monkey [4] = assay: Volume of distribution at steady state in cynomolgus monkey at 20 mg/kg, iv; assay type: ADME, organism-based, Macaca fascicularis; design: dose 20 mg/kg, route intravenous; details: in vivo; outline: as §2
Rattus norvegicus [5] = assay: Terminal half life in Sprague-Dawley rat at 20 mg/kg, iv; assay type: ADME, organism-based; design: dose 20 mg/kg, route intravenous; details: in vivo; outline: as §1
Canis familiaris [6] = assay: Terminal half life in Beagle dog at 20 mg/kg, iv; assay type: ADME, organism-based, Canis lupus familiaris; design: dose 20 mg/kg, route intravenous; details: in vivo; outline: as §1
Cynomolgus monkey [7] = assay: Terminal half life in cynomolgus monkey at 20 mg/kg, iv; assay type: ADME, organism-based, Macaca fascicularis; design: dose 20 mg/kg, route intravenous; details: in vivo; outline: as §1
Rattus norvegicus [8] = assay: Cmax in Sprague-Dawley rat at 20 mg/kg, iv; assay type: ADME, organism-based; design: dose 20 mg/kg, route intravenous; details: in vivo; outline: as §1
[9] = Cmax in Beagle dog at 20 mg/kg, iv; assay type: ADME, organism-based, Canis lupus familiaris; design: dose 20 mg/kg, route intravenous; details: in vivo; outline: as §1
Cynomolgus monkey [10] = assay: Cmax in cynomolgus monkey at 20 mg/kg, iv; assay type: ADME, organism-based, Macaca fascicularis; design: dose 20 mg/kg, route intravenous; details: in vivo; outline: as §1
Rattus norvegicus [11] = assay: AUC (0 to infinity) in Sprague-Dawley rat at 20 mg/kg, iv; assay type: ADME, organism-based, Plasma; design: time infinity, dose 20 mg/kg, route intravenous; details: in vivo; outline: as §1
Canis familiaris [12] = assay: AUC (0 to infinity) in Beagle dog at 20 mg/kg, iv; assay type: ADME, organism-based, Canis lupus familiaris, Plasma; design: time infinity, dose 20 mg/kg, route intravenous; details: in vivo; outline: as §1
Cynomolgus monkey [13] = assay: AUC (0 to infinity) in cynomolgus monkey at 20 mg/kg, iv; assay type: ADME, organism-based, Macaca fascicularis, Plasma; design: time infinity, dose 20 mg/kg, route intravenous; details: in vivo; outline: as §1
Mus musculus [14] = assay: Cmax in mouse at 100 mg/kg, po; assay type: ADME, organism-based; design: dose 100 mg/kg, route oral; details: in vivo
Outline: (§3)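 Female mice given the mono-TFA salt orally at 100 mg/kg as a solution in PBS.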

Mus musculus [15] = assay: AUC in mouse at 100 mg/kg, po; assay type: ADME, organism-based, Plasma; design: dose 100 mg/kg, route oral; details: in vivo; outline: as §3
Mus musculus [16] = assay: Toxicity in po dosed mouse xenografted with human MDA-MB-231 cells assessed as effect on body weight measured on days 28; assay type: organism-based; details: in vivo
Outline: (§4)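 MDA-MB-231 cells (1.5 × 10^7, 1:1 Matrigel in PBS) implanted subcutaneously in right flank of female nude mice aged 6–8 weeks; ten per group, mean starting tumor 168 mm3. Oral gavage in PBS vehicle, 4.0 mL/kg, schedules including 10, 50 or 100 mg/kg weekly, 10 mg/kg daily or every third day. Body weights measured twice weekly.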

Mus musculus [17] = assay: Toxicity in mouse xenografted with human MDA-MB-231 cells assessed as effect on body weight at 100 mg/kg, po after 28 days; assay type: organism-based; design: dose 100 mg/kg, route oral; details: in vivo, 672 h; outline: as §4
Rattus norvegicus [18] = assay: Volume of distribution at steady state in Sprague-Dawley rat at 1 mg/kg, iv; assay type: ADME, organism-based; design: dose 1 mg/kg, route intravenous; details: in vivo; outline: as §2
[19] = Volume of distribution at steady state in Beagle dog at 1 mg/kg, iv; assay type: ADME, organism-based, Canis lupus familiaris; design: dose 1 mg/kg, route intravenous; details: in vivo, read-out: Vdss; outline: as §2
Cynomolgus monkey [20] = assay: Volume of distribution at steady state in cynomolgus monkey at 1 mg/kg, iv; assay type: ADME, organism-based, Macaca fascicularis; design: dose 1 mg/kg, route intravenous; details: in vivo; outline: as §2
Rattus norvegicus [21] = assay: Terminal half life in Sprague-Dawley rat at 1 mg/kg, iv; assay type: ADME, organism-based; design: dose 1 mg/kg, route intravenous; details: in vivo; outline: as §1
Canis familiaris [22] = assay: Terminal half life in Beagle dog at 1 mg/kg, iv; assay type: ADME, organism-based, Canis lupus familiaris; design: dose 1 mg/kg, route intravenous; details: in vivo; outline: as §1
Cynomolgus monkey [23] = assay: Terminal half life in cynomolgus monkey at 1 mg/kg, iv; assay type: ADME, organism-based, Macaca fascicularis; design: dose 1 mg/kg, route intravenous; details: in vivo; outline: as §1
Rattus norvegicus [24] = assay: Cmax in Sprague-Dawley rat at 1 mg/kg, iv; assay type: ADME, organism-based; design: dose 1 mg/kg, route intravenous; details: in vivo; outline: as §1
Canis familiaris [25] = assay: Cmax in Beagle dog at 1 mg/kg, iv; assay type: ADME, organism-based, Canis lupus familiaris; design: dose 1 mg/kg, route intravenous; details: in vivo; outline: as §1
Cynomolgus monkey [26] = assay: Cmax in cynomolgus monkey at 1 mg/kg, iv; assay type: ADME, organism-based, Macaca fascicularis; design: dose 1 mg/kg, route intravenous; details: in vivo; outline: as §1
Rattus norvegicus [27] = assay: AUC (0 to infinity) in Sprague-Dawley rat at 1 mg/kg, iv; assay type: ADME, organism-based, Plasma; design: time infinity, dose 1 mg/kg, route intravenous; details: in vivo; outline: as §1
Canis familiaris [28] = assay: AUC (0 to infinity) in Beagle dog at 1 mg/kg, iv; assay type: ADME, organism-based, Canis lupus familiaris, Plasma; design: time infinity, dose 1 mg/kg, route intravenous; details: in vivo; outline: as §1
MDA-MB-231 = assay: Antitumor activity against human MDA-MB-231 cells xenografted in mouse assessed as reduction in tumor volume at 100 mg/kg, po administered once in week measured on day 21 relative to control; design: scale not given: the % may be the effect or the level left

**Q.** What does the source list for `CN[C@@H](C)C(=O)N[C@H](C(=O)N1CCC[C@H]1C(=O)Nc1snnc1-c1ccccc1)C1CCCCC1.O=C(O)C(F)(F)F`?
**A.** AUC (Cynomolgus monkey [1]): 0.71 µM·h; Vdss (Rattus norvegicus [2]): 1.7 L/kg; Vdss (Canis familiaris [3]): 1.5 L/kg; Vdss (Cynomolgus monkey [4]): 2.2 L/kg; beta t1/2 (Rattus norvegicus [5]): 50.4 min; beta t1/2 (Canis familiaris [6]): 120 min; beta t1/2 (Cynomolgus monkey [7]): 46.2 min; Cmax (Rattus norvegicus [8]): 31 µM; Cmax [9]: 30 µM; Cmax (Cynomolgus monkey [10]): 24 µM; AUC (Rattus norvegicus [11]): 25 µM·h; AUC (Canis familiaris [12]): 36 µM·h; AUC (Cynomolgus monkey [13]): 19 µM·h; Cmax (Mus musculus [14]): 53.7 µM; AUC (Mus musculus [15]): 203.5 µM·h; Activity (Mus musculus [16]): >= 5%; Activity (Mus musculus [17]): Toxic; Vdss (Rattus norvegicus [18]): 2 L/kg; Vd [19]: 1 L/kg; Vdss (Cynomolgus monkey [20]): 1.6 L/kg; beta t1/2 (Rattus norvegicus [21]): 25.8 min; beta t1/2 (Canis familiaris [22]): 54 min; beta t1/2 (Cynomolgus monkey [23]): 26.4 min; Cmax (Rattus norvegicus [24]): 1.1 µM; Cmax (Canis familiaris [25]): 3.8 µM; Cmax (Cynomolgus monkey [26]): 1.46 µM; AUC (Rattus norvegicus [27]): 0.51 µM·h; AUC (Canis familiaris [28]): 2.1 µM·h; Activity (MDA-MB-231): 85%
